Test results published in ChEMBL document CHEMBL1154674, “Synthesis and evaluation of three 18F-labeled aminophenylbenzothiazoles as amyloid imaging agents” (J Med Chem, 2009).

Legend:
Format in all cases: ADME, organism-based, Macaca mulatta
[1] = Drug level in normal rhesus monkey thalamus assessed as standard uptake value at 81.2 MBq, iv after 1.5 mins by microPET; details: in vivo, 0.025 h
[2] = Drug level in normal rhesus monkey pons assessed as standard uptake value at 81.2 MBq, iv after 32.5 mins by microPET; details: in vivo
[3] = Drug level in normal rhesus monkey pons assessed as standard uptake value at 96.3 MBq, iv after 105 mins by microPET; details: in vivo, 1.75 h
[4] = Drug level in normal rhesus monkey white matter assessed as standard uptake value at 96.3 MBq, iv after 27.5 mins by microPET; details: in vivo
[5] = Drug level in normal rhesus monkey cerebellum assessed as standard uptake value at 96.3 MBq, iv after 10 mins by microPET; details: in vivo
In short: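 One normal rhesus monkey, each tracer given iv via the vena saphena (81.2, 96.3 or 109.4 MBq), with 1 day between tracer injections. Dynamic brain μPET over 180 min used frames of 5 × 60 s, 5 × 120 s, 9 × 300 s and 12 × 600 s. Images were reconstructed by filtered back projection with a RAMP filter. Regional time-activity curves were expressed as SUV.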

[6] = Drug level in normal rhesus monkey frontal cortex assessed as standard uptake value at 96.3 MBq, iv after 125 mins by microPET; details: in vivo
[7] = Drug level in normal rhesus monkey pons assessed as standard uptake value at 96.3 MBq, iv after 85 mins by microPET; details: in vivo
[8] = Drug level in normal rhesus monkey pons assessed as standard uptake value at 96.3 MBq, iv after 1.5 mins by microPET; details: in vivo, 0.025 h
[9] = Drug level in normal rhesus monkey frontal cortex assessed as standard uptake value at 96.3 MBq, iv after 6 mins by microPET; details: in vivo, 0.1 h
[10] = Drug level in normal rhesus monkey parietal cortex assessed as standard uptake value at 96.3 MBq, iv after 32.5 mins by microPET; details: in vivo
[11] = Drug level in normal rhesus monkey thalamus assessed as standard uptake value at 109.4 MBq, iv after 81 mins by microPET; details: in vivo, 1.35 h
[12] = Drug level in normal rhesus monkey frontal cortex assessed as standard uptake value at 109.4 MBq, iv after 22.5 mins by microPET; details: in vivo, 0.375 h
In short: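 Single normal rhesus monkey; each tracer given iv via the vena saphena, with 1 day between tracer injections. Dynamic μPET ran 180 min (5×60 s, 5×120 s, 9×300 s, 12×600 s). Images were reconstructed by filtered back projection with a RAMP filter. Regional time-activity curves were expressed as SUV.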

[13] = Drug level in normal rhesus monkey white matter assessed as standard uptake value at 152.9 MBq, iv after 32.5 mins by microPET; details: in vivo
[14] = Drug level in normal rhesus monkey cerebellum assessed as standard uptake value at 152.9 MBq, iv after 2.5 mins by microPET; details: in vivo
In short: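 One normal rhesus monkey received each tracer via the vena saphena, with 1 day between injections. Dynamic μPET ran 180 min for 18F tracers (5×60 s, 5×120 s, 9×300 s, 12×600 s) and 90 min for the 11C tracer (5×60 s, 5×120 s, 9×300 s, 3×600 s). Filtered back-projection reconstruction (RAMP filter) was used. Time-activity curves were drawn to give regional SUV.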

[15] = Drug level in normal rhesus monkey thalamus assessed as standard uptake value at 152.9 MBq, iv after 57.5 mins by microPET; details: in vivo
[16] = Drug level in normal rhesus monkey white matter assessed as standard uptake value at 152.9 MBq, iv after 8 mins by microPET; details: in vivo

## CNc1ccc2nc(-c3ccc([18F])cc3)sc2c1
[1]
  SUV: 2.705
[2]
  SUV: 5.714

## CN(C)c1ccc2nc(-c3ccc([18F])cc3)sc2c1
[3]
  SUV: 1.72
[4]
  SUV: 1.39
[5]
  SUV: 1.69
[6]
  SUV: 1.54
[7]
  SUV: 2.06
[8]
  SUV: 0.8
[9]
  SUV: 1.97
[10]
  SUV: 1.9

## Nc1ccc2nc(-c3ccc([18F])cc3)sc2c1
[11]
  SUV: 5.18
[12]
  SUV: 5.16

## [11CH3]Nc1ccc(-c2nc3ccc(O)cc3s2)cc1 [PITTSBURGH COMPOUND B]
[13]
  SUV: 1.12
[14]
  SUV: 1.545
[15]
  SUV: 0.88
[16]
  SUV: 1.421
